Experimental data reported in ChEMBL document CHEMBL5705899 (Biochem J, 2014).
Calls of active or inactive are those of the source. No cut-off for these calls is given here.

Tests used:
[1] = molecular target: Protein-tyrosine kinase 2-beta (Homo sapiens) (UniProt Q14289); assay: Inhibition of human PYK2 at 1 uM using polyEY as substrate in presence of 33P-ATP by ProQinase assay
[2] = molecular target: Protein kinase C gamma type (Homo sapiens) (UniProt P05129); assay: (§1) Inhibition of recombinant human N-terminal GST-tagged PKCgamma (1 to 697 residues) expressed in baculovirus infected Sf21 cells assessed as remaining activity at 1 uM using Histone H1 as substrate incubated for 30 mins in presence of [gamma-33P]ATP by filter binding method relative to control
[3] = molecular target: Casein kinase I isoform gamma-2 (Homo sapiens) (UniProt P78368); assay: Inhibition of human CK1gamma2 at 1 uM using casein as substrate in presence of 33P-ATP by ProQinase assay
[4] = molecular target: Receptor tyrosine-protein kinase erbB-4 (Homo sapiens) (UniProt Q15303); assay: Inhibition of human ERBB4 at 1 uM using polyEy as substrate in presence of 33P-ATP by ProQinase assay
[5] = molecular target: Phosphatidylinositol 4-phosphate 3-kinase C2 domain-containing subunit beta (Homo sapiens, UniProt O00750); assay: Inhibition of PI3KC2beta (unknown origin) at 1 uM
[6] = tested on: TGF-beta receptor type-1 (Homo sapiens), P36897 [T204D]; assay: as §1, with “TGFBR1 T204D mutant (200” for “PKCgamma (1”, “501” for “697”, “crosstide peptide” for “Histone H1”
[7] = molecular target: Serine/threonine-protein kinase SIK2 (Homo sapiens) (UniProt Q9H0K1); assay: Inhibition of human SNF1LK2 at 1 uM using RBER-CHKtide as substrate in presence of 33P-ATP by ProQinase assay
[8] = molecular target: Serine/threonine-protein kinase TAO2 (Homo sapiens) (UniProt Q9UL54); assay: Inhibition of human TAOK2 at 1 uM using casein as substrate in presence of 33P-ATP by ProQinase assay
[9] = molecular target: Phosphatidylinositol 4-kinase beta (Homo sapiens, UniProt Q9UBF8); assay: Inhibition of PI4Kbeta (unknown origin) using D-myo-PtdIns as substrate incubated for 45 mins by ADP-Glo assay
How it was run: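 PI4Kα: 1 nM enzyme, 72 μM ATP, 25 μM PtdIns. PI4Kβ: 2 nM enzyme, 220 μM ATP, 50 μM PtdIns. Reactions ran 45 min at ambient temperature; ADP-Glo reagent was added for 40 min, then detection reagent for 30 min, then luminescence was read.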

[10] = molecular target: Serine/threonine-protein kinase MRCK beta (Homo sapiens) (UniProt Q9Y5S2); assay: Inhibition of human CDC42BPB at 1 uM using RB-S6P as substrate in presence of 33P-ATP by ProQinase assay
[11] = molecular target: Serine/threonine-protein kinase MARK1 (Homo sapiens) (UniProt Q9P0L2); assay: Inhibition of human MARK1 at 1 uM using RBER-CHKtide as substrate in presence of 33P-ATP by ProQinase assay
[12] = molecular target: Mitogen-activated protein kinase kinase kinase 11 (Homo sapiens) (UniProt Q16584); assay: Inhibition of recombinant human N-terminal GST-tagged MLK3 (96 to 386 residues) expressed in baculovirus infected Sf21 cells assessed as remaining activity at 1 uM using MBP as substrate incubated for 30 mins in presence of [gamma-33P]ATP by filter binding method relative to control
[13] = molecular target: Dual specificity tyrosine-phosphorylation-regulated kinase 3 (Homo sapiens) (UniProt O43781); assay: (§2) Inhibition of recombinant human N-terminal GST-tagged DYRK3 (1 to 588 residues) expressed in Escherichia coli assessed as remaining activity at 1 uM using KKISGRLSPIMTEQ as substrate incubated for 30 mins in presence of [gamma-33P]ATP by filter binding method relative to control
[14] = molecular target: Tyrosine-protein kinase HCK (Homo sapiens) (UniProt P08631); assay: Inhibition of human HCK at 1 uM using polyEY as substrate in presence of 33P-ATP by ProQinase assay
[15] = molecular target: cAMP-dependent protein kinase catalytic subunit PRKX (Homo sapiens) (UniProt P51817); assay: Inhibition of human PRKX at 1 uM using RBER-GSK3 as substrate in presence of 33P-ATP by ProQinase assay
[16] = molecular target: Mitogen-activated protein kinase kinase kinase kinase 2 (Homo sapiens) (UniProt Q12851); assay: Inhibition of recombinant human N-terminal His6-tagged GCK (2 to 812 residues) expressed in baculovirus infected Sf21 cells assessed as remaining activity at 1 uM using MBP as substrate incubated for 30 mins in presence of [gamma-33P]ATP by filter binding method relative to control
[17] = molecular target: Phosphatidylinositol 4,5-bisphosphate 3-kinase catalytic subunit gamma isoform (Homo sapiens, UniProt P48736); assay: Inhibition of PI3Kgamma (unknown origin) using PtdIns(4,5)P2 as substrate preincubated for 20 mins followed by substrate addition and measured after 80 mins by Kinase-Glo assay
[18] = molecular target: Tyrosine-protein kinase ABL1 (Homo sapiens) (UniProt P00519); assay: as §2, with “ABL (118” for “DYRK3 (1”, “535” for “588”, “coli co-expressed with His-tagged YopH” for “coli”, “EAIYAAPFAKKK” for “KKISGRLSPIMTEQ”
[19] = molecular target: Myosin light chain kinase, smooth muscle (Homo sapiens) (UniProt Q15746); assay: Inhibition of recombinant human N-terminal GST-tagged SmMLCK (475 to 838 residues) expressed in Escherichia coli assessed as remaining activity at 1 uM using KKRPQRATSNVFA as substrate incubated for 30 mins in presence of [gamma-33P]ATP by filter binding method relative to control
[20] = molecular target: Serine/threonine-protein kinase B-raf (Homo sapiens) (UniProt P15056); assay: Inhibition of human BRAF at 1 uM using MEK1-K97M as substrate in presence of 33P-ATP by ProQinase assay
[21] = molecular target: Receptor-interacting serine/threonine-protein kinase 2 (Homo sapiens) (UniProt O43353); assay: Inhibition of recombinant human N-terminal GST-tagged RIPK2 (2 to 311 residues) expressed in baculovirus infected Sf21 cells assessed as remaining activity at 1 uM using MBP as substrate incubated for 30 mins in presence of [gamma-33P]ATP by filter binding method relative to control
[22] = molecular target: Serine/threonine-protein kinase pim-2 (Homo sapiens) (UniProt Q9P1W9); assay: Inhibition of human PIM2 at 1 uM using RBER-GSK3 as substrate in presence of 33P-ATP by ProQinase assay
[23] = molecular target: Insulin receptor (Homo sapiens) (UniProt P06213); assay: Inhibition of human INSR at 1 uM using poly(Ala,Glu,Lys,Tyr) as substrate in presence of 33P-ATP by ProQinase assay
[24] = molecular target: NT-3 growth factor receptor (Homo sapiens) (UniProt Q16288); assay: Inhibition of human TRKC at 1 uM using polyEy as substrate in presence of 33P-ATP by ProQinase assay

Protein-tyrosine kinase 2-beta (Homo sapiens), sequence (Q14289 whole entry, looked up, the tested form may be a part): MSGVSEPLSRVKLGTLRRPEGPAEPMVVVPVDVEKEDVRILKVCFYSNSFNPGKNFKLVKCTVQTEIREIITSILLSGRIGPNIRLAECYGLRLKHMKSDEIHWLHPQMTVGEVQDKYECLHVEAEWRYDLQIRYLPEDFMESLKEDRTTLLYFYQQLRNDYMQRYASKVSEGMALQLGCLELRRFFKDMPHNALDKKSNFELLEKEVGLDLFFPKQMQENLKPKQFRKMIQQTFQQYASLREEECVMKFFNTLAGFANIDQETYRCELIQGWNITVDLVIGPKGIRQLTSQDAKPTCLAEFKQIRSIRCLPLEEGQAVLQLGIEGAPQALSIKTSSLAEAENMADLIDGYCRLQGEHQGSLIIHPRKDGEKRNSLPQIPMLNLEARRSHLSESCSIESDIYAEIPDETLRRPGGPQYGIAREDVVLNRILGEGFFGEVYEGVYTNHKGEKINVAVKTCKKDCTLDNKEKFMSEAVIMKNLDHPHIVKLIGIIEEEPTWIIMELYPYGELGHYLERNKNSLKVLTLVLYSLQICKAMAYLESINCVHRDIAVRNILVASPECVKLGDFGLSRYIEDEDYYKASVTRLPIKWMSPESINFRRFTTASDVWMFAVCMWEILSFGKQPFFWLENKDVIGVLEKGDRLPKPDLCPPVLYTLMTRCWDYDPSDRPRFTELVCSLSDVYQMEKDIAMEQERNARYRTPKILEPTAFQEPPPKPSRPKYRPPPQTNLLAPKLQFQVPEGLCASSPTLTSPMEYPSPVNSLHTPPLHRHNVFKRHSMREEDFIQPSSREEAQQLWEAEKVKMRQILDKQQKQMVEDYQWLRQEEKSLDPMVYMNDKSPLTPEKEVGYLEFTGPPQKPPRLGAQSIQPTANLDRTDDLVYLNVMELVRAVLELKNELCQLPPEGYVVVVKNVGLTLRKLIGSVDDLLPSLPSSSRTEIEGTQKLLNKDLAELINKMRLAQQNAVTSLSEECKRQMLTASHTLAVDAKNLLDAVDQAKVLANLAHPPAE
Receptor tyrosine-protein kinase erbB-4 (Homo sapiens), sequence (Q15303 whole entry, the tested form may be a part): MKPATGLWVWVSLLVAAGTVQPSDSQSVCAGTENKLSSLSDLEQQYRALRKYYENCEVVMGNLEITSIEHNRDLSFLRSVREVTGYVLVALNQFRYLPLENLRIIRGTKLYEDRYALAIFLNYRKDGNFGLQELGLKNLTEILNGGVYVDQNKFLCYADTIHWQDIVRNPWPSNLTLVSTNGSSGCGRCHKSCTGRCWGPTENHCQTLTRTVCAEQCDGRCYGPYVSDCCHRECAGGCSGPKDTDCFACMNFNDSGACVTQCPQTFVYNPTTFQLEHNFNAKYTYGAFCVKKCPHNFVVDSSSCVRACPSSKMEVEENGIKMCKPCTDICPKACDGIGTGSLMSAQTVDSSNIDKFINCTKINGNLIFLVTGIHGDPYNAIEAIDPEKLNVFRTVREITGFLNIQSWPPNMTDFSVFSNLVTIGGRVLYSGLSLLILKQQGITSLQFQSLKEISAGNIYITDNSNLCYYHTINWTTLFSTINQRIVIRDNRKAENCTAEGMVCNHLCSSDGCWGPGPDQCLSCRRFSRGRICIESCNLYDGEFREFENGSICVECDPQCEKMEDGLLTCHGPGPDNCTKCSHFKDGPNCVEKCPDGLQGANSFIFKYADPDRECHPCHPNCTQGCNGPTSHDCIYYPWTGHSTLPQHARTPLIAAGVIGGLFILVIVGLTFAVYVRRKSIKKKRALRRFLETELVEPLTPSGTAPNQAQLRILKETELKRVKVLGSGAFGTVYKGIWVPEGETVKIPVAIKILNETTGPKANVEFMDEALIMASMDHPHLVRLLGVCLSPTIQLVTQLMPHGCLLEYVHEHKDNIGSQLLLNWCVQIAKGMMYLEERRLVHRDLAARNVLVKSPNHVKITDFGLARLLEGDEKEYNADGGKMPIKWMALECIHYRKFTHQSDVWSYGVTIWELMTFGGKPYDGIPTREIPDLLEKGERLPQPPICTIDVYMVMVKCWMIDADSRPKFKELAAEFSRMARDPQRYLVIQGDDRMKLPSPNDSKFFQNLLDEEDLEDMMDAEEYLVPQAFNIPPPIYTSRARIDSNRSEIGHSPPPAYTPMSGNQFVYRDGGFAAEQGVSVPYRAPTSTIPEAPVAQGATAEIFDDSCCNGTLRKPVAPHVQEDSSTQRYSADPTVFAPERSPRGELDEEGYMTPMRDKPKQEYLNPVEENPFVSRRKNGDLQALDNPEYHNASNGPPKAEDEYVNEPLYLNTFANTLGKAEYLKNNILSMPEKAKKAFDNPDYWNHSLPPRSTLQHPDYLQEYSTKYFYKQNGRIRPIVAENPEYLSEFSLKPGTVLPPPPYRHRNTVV
Serine/threonine-protein kinase TAO2 (Homo sapiens), sequence (Q9UL54 whole entry): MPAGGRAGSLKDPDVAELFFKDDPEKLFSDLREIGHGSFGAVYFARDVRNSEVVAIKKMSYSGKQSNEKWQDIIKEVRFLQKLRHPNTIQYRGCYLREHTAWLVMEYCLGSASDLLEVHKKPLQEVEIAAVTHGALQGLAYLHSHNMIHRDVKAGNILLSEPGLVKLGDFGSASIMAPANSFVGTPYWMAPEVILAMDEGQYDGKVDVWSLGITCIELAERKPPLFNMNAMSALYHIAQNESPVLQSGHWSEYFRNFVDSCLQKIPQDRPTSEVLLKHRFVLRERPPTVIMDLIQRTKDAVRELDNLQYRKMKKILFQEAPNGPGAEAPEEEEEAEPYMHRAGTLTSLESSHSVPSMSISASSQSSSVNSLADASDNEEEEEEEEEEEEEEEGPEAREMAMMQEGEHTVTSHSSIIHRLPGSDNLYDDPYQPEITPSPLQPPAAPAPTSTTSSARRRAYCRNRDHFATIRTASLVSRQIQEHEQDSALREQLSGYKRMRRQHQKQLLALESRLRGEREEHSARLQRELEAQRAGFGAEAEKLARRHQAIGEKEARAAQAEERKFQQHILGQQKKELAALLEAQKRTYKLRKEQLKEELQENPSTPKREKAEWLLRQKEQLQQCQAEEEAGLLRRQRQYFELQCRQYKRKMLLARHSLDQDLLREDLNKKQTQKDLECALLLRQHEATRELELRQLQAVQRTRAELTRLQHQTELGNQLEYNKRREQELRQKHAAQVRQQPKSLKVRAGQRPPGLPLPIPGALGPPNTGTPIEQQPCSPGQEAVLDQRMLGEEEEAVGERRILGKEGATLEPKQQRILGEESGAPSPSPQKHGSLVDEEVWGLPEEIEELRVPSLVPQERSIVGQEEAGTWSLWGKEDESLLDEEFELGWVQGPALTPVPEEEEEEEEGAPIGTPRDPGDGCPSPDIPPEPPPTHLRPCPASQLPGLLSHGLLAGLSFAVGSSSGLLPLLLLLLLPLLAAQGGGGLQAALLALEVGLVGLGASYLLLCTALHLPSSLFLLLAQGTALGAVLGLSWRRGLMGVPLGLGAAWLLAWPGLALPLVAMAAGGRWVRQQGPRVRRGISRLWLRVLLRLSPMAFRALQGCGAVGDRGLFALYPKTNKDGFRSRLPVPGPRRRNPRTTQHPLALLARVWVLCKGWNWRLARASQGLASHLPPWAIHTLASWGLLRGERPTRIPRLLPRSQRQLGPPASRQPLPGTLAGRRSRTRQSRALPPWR
Insulin receptor (Homo sapiens), sequence (P06213 28-758 limits assumed): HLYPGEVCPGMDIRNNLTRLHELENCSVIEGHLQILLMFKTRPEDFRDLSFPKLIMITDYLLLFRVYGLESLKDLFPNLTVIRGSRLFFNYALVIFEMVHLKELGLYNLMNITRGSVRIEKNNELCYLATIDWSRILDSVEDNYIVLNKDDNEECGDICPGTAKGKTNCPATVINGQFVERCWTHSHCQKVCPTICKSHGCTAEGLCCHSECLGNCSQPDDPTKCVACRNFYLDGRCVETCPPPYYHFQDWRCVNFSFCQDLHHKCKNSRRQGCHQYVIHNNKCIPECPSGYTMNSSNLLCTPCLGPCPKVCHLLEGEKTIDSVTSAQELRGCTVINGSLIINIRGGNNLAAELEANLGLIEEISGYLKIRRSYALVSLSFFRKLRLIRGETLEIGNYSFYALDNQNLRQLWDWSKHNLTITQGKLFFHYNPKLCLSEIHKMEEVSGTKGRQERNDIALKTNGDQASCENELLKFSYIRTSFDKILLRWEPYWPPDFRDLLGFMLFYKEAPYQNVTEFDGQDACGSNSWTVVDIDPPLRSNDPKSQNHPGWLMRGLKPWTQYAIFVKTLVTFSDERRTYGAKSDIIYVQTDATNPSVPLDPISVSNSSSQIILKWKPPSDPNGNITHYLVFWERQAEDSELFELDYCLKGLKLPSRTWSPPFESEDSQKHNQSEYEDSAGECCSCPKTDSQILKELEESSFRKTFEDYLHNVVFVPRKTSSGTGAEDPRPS
Insulin receptor (Homo sapiens), sequence (P06213 763-1382 limits assumed): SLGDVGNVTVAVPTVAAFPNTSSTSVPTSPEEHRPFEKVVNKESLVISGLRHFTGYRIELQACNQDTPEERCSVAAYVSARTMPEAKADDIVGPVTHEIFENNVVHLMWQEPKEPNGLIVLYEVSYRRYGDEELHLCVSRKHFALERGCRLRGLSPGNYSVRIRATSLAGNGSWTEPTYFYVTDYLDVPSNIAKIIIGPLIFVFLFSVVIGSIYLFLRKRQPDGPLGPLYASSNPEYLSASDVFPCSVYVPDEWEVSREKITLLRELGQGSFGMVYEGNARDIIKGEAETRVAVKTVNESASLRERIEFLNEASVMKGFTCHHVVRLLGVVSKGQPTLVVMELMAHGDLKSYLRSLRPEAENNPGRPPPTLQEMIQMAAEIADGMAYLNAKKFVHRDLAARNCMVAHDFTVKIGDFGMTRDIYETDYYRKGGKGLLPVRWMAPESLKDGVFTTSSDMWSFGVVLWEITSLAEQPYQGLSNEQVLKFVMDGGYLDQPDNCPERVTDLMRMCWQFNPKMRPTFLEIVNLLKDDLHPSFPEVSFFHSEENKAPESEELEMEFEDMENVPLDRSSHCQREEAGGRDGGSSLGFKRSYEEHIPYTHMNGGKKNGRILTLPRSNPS

CC(C)(O)CNc1ncc(-c2ccnc(Nc3ccnc(Cl)c3)n2)c(CC2CC2)n1
inhibition [1]: inactive | Activity [2]: 111% | inhibition [3]: inactive | inhibition [4]: inactive | inhibition [5]: inactive | Activity [6]: 123% | inhibition [7]: inactive | inhibition [8]: inactive | IC50 [9]: 1.07 µM | inhibition [10]: inactive | inhibition [11]: inactive | Activity [12]: 129% | Activity [13]: 112% | inhibition [14]: inactive | inhibition [15]: inactive | Activity [16]: 104% | IC50 [17]: 2.68 µM | Activity [18]: 87% | Activity [19]: 97% | inhibition [20]: inactive | Activity [21]: 79% | inhibition [22]: inactive | inhibition [23]: inactive | inhibition [24]: inactive
